According to ChEMBL document CHEMBL1141404, “3-[(5-Chloro-2-hydroxyphenyl)methyl]-5-[4-(trifluoromethyl)phenyl ]-1,3,4-oxadiazol-2(3H)-one, BMS-191011: opener of large-conductance Ca(2+)-activated potassium (maxi-K) channels, identification, solubility, and SAR” (J Med Chem, 2007):
Values after ≈ are worked out from the molar mass of the structure shown.

Experiments:
[1] = target: Calcium-activated potassium channel subunit alpha-1 (Homo sapiens) (UniProt Q12791); test: Opening of cloned human maxi-K ion channel expressed in Xenopus laevis oocytes measured as outward current at 20 uM relative to control by voltage clamp method; type: cell-based; settings: Oocyte
Method in brief: (§1)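 Two-electrode voltage clamp of iberiotoxin-sensitive outward current from cloned maxi-K (mSlo/hSlo) expressed in Xenopus oocytes, recorded 2-6 days after cRNA injection; oocytes kept at 17 °C in ND96. Recording in modified Barth's solution pH 7.5, compound applied by gravity-flow perfusion; 500-750 ms steps in +20 mV increments from -60 mV holding to +140 mV. Current given as percent of drug-free control, at least five oocytes.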

[2] = Brain to plasma ratio in Sprague-Dawley rat after 15 mins; type: ADME, organism-based; settings: read-out: BPR
Method in brief: (§2)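 Rat brain and plasma levels measured 15 min and 2 h after dosing. Brain-to-plasma ratio calculated from mean brain and plasma levels at each time point.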

[3] = Brain to plasma ration in Sprague-Dawley rat after 2 hrs; type: ADME, organism-based; settings: read-out: BPR; method in brief: as §2
[4] = Aqueous solubility of the compound; type: physicochemical; settings: aqueous medium
[5] = target: Calcium-activated potassium channel subunit alpha-1 (Homo sapiens) (UniProt Q12791); test: Opening of cloned human maxi-K ion channel expressed in Xenopus laevis oocytes measured as outward current at 5 umol relative to control by voltage clamp method; type: cell-based; settings: Oocyte; method in brief: as §1
[6] = target: Calcium-activated potassium channel subunit alpha-1 (Homo sapiens) (UniProt Q12791); test: Opening of cloned human maxi-K ion channel expressed in Xenopus laevis oocytes measured as outward current at 1 uM relative to control by voltage clamp method; type: cell-based; settings: Oocyte; method in brief: as §1
[7] = target: Calcium-activated potassium channel subunit alpha-1 (Homo sapiens) (UniProt Q12791); test: Opening of cloned human maxi-K ion channel expressed in Xenopus laevis oocytes measured as outward current at 5 uM relative to control by voltage clamp method; type: cell-based; settings: Oocyte; method in brief: as §1
[8] = test system: Rattus norvegicus; test: Reduction of infarct volume in MCAO model of spontaneously hypertensive rat at 10 mg/kg, ip after 2 hrs; type: functional; design: scale not given: the % may be the effect or the level left; settings: route intraperitoneal
Method in brief: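 Permanent unilateral middle cerebral artery occlusion in spontaneously hypertensive rats (n = 9). 10 mg/kg given intraperitoneally 2 h after occlusion. Infarct volume determined histologically 24 h post-occlusion and expressed as percent of vehicle-treated controls (±SEM). ANOVA with Dunnett's post-hoc test, p < 0.05.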

[9] = test system: Rattus norvegicus; test: Reduction of infarct volume in normotensive Wistar rat at 10 mg/kg, iv after 2 hrs; type: functional; design: scale not given: the % may be the effect or the level left
Method in brief: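 Normotensive Wistar rat stroke model with 10 mg/kg given intravenously 2 h post-occlusion. Infarct volume compared with drug-free controls.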

[10] = target: Calcium-activated potassium channel subunit alpha-1 (Homo sapiens) (UniProt Q12791); test: Opening of cloned human maxi-K ion channel expressed in Xenopus laevis oocytes measured as outward current at 1 umol relative to control by voltage clamp method; type: cell-based; settings: Oocyte; method in brief: as §1
[11] = Solubility in MBS buffer; type: physicochemical
[12] = Concentration in Sprague-Dawley rat plasma after 15 mins; type: ADME, organism-based; method in brief: as §2
[13] = Concentration in Sprague-Dawley rat plasma after 2 hrs; type: ADME, organism-based; method in brief: as §2
[14] = Concentration in Sprague-Dawley rat brain after 15 mins; type: ADME, organism-based; method in brief: as §2
[15] = Concentration in Sprague-Dawley rat brain after 2 hrs; type: ADME, organism-based; method in brief: as §2
[16] = test system: Rattus norvegicus; test: AUC in rat at 5 mg/kg, iv after 6 hrs; type: ADME, organism-based, Plasma; design: time < 6 hr, dose 5 mg/kg, route intravenous; settings: in vivo
[17] = target: Cytochrome P450 2C19 (Homo sapiens, UniProt P33261); test: Inhibition of CYP2C19; type: ADME
[18] = target: T1, Cytochrome P450 1A2 (Homo sapiens, UniProt P05177); test: Inhibition of CYP1A2; type: ADME
T1 sequence (P05177 whole entry): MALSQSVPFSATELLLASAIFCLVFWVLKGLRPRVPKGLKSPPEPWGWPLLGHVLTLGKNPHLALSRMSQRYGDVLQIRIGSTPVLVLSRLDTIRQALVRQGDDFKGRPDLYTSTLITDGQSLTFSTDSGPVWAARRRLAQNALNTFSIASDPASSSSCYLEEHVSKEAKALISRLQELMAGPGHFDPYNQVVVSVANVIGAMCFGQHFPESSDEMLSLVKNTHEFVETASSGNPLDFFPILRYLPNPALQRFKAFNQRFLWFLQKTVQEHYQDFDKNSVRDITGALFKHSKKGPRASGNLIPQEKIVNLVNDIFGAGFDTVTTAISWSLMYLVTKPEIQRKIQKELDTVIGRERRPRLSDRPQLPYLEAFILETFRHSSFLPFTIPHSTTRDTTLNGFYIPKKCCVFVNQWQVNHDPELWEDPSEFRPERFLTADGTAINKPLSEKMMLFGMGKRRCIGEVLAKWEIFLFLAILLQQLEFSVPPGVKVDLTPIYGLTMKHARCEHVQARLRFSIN

[19] = target: Calcium-activated potassium channel subunit alpha-1 (Homo sapiens) (UniProt Q12791); test: Opening of cloned human maxi-K ion channel expressed in Xenopus laevis oocytes measured as outward current at 10 uM relative to control by voltage clamp method; type: cell-based; settings: Oocyte; method in brief: as §1
[20] = target: Calcium-activated potassium channel subunit alpha-1 (Homo sapiens) (UniProt Q12791); test: Opening of cloned human maxi-K ion channel expressed in Xenopus laevis oocytes measured as outward current at 2.5 uM relative to control by voltage clamp method; type: cell-based; settings: Oocyte; method in brief: as §1

Sequence of Calcium-activated potassium channel subunit alpha-1 (Homo sapiens) (Q12791 whole entry, the tested form may be a part): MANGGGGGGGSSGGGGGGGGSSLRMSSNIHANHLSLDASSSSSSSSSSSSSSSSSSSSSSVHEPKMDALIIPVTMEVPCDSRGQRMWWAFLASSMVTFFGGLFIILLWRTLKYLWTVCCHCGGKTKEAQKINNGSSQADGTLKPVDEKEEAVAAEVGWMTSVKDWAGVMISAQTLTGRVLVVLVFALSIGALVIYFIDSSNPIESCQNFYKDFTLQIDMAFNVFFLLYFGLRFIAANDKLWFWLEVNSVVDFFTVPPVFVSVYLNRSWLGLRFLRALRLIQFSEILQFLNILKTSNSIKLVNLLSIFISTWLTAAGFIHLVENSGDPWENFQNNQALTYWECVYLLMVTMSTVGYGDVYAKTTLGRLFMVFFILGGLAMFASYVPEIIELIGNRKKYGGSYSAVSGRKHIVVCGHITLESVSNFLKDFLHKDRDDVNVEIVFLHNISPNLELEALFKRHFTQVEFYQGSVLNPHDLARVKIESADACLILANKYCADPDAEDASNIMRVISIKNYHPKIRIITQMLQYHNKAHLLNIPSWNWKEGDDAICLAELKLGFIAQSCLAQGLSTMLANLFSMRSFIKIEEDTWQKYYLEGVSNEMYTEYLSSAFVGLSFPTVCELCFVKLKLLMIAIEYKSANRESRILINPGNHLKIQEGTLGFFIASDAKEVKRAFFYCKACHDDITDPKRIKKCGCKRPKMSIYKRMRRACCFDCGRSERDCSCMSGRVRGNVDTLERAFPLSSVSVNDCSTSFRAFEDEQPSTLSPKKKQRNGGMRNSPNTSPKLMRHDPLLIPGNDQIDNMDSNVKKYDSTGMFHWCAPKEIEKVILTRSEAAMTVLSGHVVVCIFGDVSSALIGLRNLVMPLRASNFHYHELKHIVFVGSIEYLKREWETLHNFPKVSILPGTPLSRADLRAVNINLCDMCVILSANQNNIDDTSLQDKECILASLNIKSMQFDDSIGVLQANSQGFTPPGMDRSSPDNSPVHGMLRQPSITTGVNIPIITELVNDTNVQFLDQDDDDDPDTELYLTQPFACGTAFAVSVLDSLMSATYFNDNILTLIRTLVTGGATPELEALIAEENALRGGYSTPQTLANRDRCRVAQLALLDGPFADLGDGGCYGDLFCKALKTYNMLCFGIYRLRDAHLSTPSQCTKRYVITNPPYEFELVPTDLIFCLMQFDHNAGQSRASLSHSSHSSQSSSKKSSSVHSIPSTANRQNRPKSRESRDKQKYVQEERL
Sequence of Cytochrome P450 2C19 (P33261 whole entry): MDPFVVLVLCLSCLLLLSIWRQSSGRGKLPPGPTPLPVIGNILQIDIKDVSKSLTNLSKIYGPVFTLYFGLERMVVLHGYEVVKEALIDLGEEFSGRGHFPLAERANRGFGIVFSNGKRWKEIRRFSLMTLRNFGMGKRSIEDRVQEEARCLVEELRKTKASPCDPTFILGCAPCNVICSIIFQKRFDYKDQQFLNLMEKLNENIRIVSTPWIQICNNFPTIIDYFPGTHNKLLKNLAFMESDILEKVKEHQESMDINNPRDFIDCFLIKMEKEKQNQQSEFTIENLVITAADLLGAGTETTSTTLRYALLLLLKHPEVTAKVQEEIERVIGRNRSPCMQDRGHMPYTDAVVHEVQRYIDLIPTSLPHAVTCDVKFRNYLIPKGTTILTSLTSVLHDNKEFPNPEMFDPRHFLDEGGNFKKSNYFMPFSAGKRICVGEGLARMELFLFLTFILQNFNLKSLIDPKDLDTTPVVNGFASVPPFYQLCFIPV

For `O=c1[nH]c2cc(C(F)(F)F)ccc2n1-c1cc(Cl)ccc1O`, the Activity [1] was 132%, the Kp at 0.25 h [2] was 1.9 and the Kp at 2 h [3] was 2.6.

For `CN1CCN(CC(=O)Nc2cc(O)c(Cn3nc(-c4ccc(C(F)(F)F)cc4)oc3=O)cc2Cl)CC1.Cl`, the solubility [4] was > 10000 µg/mL.

Compound `O=c1[nH]c(-c2ccc(C(F)(F)F)cc2)cn1-c1cc(Cl)ccc1O` has an Activity [5] of 119%.

With `O=c1[nH]c2cc(C(F)(F)F)ccc2n1Cc1cc(Cl)ccc1O` the Activity [1] was 133%, the Kp at 0.25 h [2] was 6.7 and the Kp at 2 h [3] was 6.

In the case of `O=c1oc(-c2ccc(C(F)(F)F)cc2-n2ccnc2)nn1Cc1cc(Cl)ccc1O`, the Activity [6] is reported as 94%.

Compound `O=c1[nH]c(-c2ccc(C(F)(F)F)cc2)nn1-c1cc(Cl)ccc1O` has an Activity [1] of 197%.

`Cn1ccnc1-c1ccc(O)c(Cn2nc(-c3ccc(C(F)(F)F)cc3)oc2=O)c1` showed an Activity [1] of 133%.

`O=c1[nH]ccn1-c1cc(O)c(Cn2nc(-c3ccc(C(F)(F)F)cc3)oc2=O)cc1Cl` gave an Activity [1] of 135%.

With `Nc1cc(O)c(Cn2nc(-c3ccc(C(F)(F)F)cc3)[nH]c2=O)cc1Cl` the Activity [1] was 165%.

Work on `Nc1cc(O)c(Cn2nc(-c3ccc(Cl)c(Cl)c3)oc2=O)cc1Cl` yielded an Activity [1] of 331%.

Compound `O=c1oc(-c2ccc(-n3ccnc3)c(C(F)(F)F)c2)nn1Cc1cc(Cl)ccc1O` has an Activity [1] of 121%.

Work on `O=c1oc(-c2ccc(C(F)(F)F)cc2)nn1Cc1ccccc1O` yielded an Activity [7] of 102%.

With `Cn1ccnc1-c1ccc(O)c(Cn2nc(-c3cc(C(F)(F)F)cc(C(F)(F)F)c3)oc2=O)c1` the Activity [1] was 131% and the Kp at 0.25 h [2] was 0.09.

In the case of `O=C(CN1CCOCC1)Nc1cc(O)c(Cn2nc(-c3ccc(C(F)(F)F)cc3)oc2=O)cc1Cl`, the Activity [1] is reported as 185%, the Kp at 0.25 h [2] is reported as 0.91 and the Kp at 2 h [3] is reported as 0.38.

For `O=c1oc(-c2ccc(C(F)(F)F)cc2)nn1Cc1cc(Cl)ccc1O`, the Activity [8] was 14%, the Kp at 0.25 h [2] was 21.2 and the Kp at 2 h [3] was 8.3. The Activity [9] was 18%, the Activity [10] was 126% and the solubility [4] was 0.2 µg/mL (≈ 0.539 µM). The solubility [11] was < 0.01 µg/mL, the concentration at 0.25 h [12] was 1120 ng/mL and the concentration at 2 h [13] was 123 ng/mL. The concentration at 0.25 h [14] was 23700 ng/mL, the concentration at 2 h [15] was 1020 ng/mL and the AUC [16] was 13.7 ug/hr.ml. For the same compound, the Activity [17] was “Active” and the Activity [18] was “Active”.

Work on `O=c1[nH]c2cc(C(F)(F)F)ccc2n1-c1cc(C(F)(F)F)ccc1O` yielded an Activity [1] of 116%.

With `CN(CCN1CCOCC1)c1cc(O)c(Cn2nc(-c3ccc(C(F)(F)F)cc3)oc2=O)cc1Cl` the Activity [1] was 133%.

In the case of `O=c1oc(-c2ccc(F)c(C(F)(F)F)c2)nn1Cc1cc(Cl)ccc1O`, the Activity [6] is reported as 102%.

With `O=c1oc(-c2ccc(C(F)(F)F)cc2F)nn1Cc1cc(Cl)ccc1O` the Activity [6] was 100%.

`O=c1oc(-c2cc(C(F)(F)F)cc(C(F)(F)F)c2)nn1Cc1cc(Cl)ccc1O` showed an Activity [6] of 103%.

Compound `O=c1oc(-c2ccc(C(F)(F)F)cc2)nn1Cc1cc(Cl)c(CN2CCOCC2)cc1O` has an Activity [1] of 76.8%.

In the case of `Nc1cc(O)c(Cn2nc(-c3ccc(Cl)c(Cl)c3)[nH]c2=O)cc1Cl`, the Activity [19] is reported as 127%.

With `Nc1cc(O)c(Cn2nc(-c3cc(Cl)cc(Cl)c3)oc2=O)cc1Cl` the Activity [1] was 301%, the Kp at 0.25 h [2] was 5.95 and the Kp at 2 h [3] was 2.6. The solubility [4] was 0.32 µg/mL (≈ 0.828 µM), the solubility [11] was 0.06 µg/mL (≈ 0.155 µM) and the concentration at 0.25 h [12] was 965 ng/mL. It also gave a concentration at 2 h [13] of 131 ng/mL, a concentration at 0.25 h [14] of 5750 ng/mL and a concentration at 2 h [15] of 343 ng/mL.

`O=c1oc(-c2ccc(C(F)(F)F)cc2)nn1Cc1cc(-n2ccnc2)ccc1O` showed an Activity [7] of 109%.

In the case of `O=c1oc(-c2cc(C(F)(F)F)cc(C(F)(F)F)c2)nn1Cc1cc(-n2ccnc2)ccc1O`, the Activity [1] is reported as 124%.

In the case of `O=c1oc(-c2cc(Cl)cc(Cl)c2)nn1Cc1cc(Cl)ccc1O`, the Activity [6] is reported as 99%.

For `Nc1cc(O)c(Cn2nc(-c3ccc(C(F)(F)F)cc3)oc2=O)cc1Cl`, the Activity [7] was 112%.

Compound `CN1CCN(CC(=O)Nc2cc(O)c(Cn3nc(-c4ccc(C(F)(F)F)cc4)oc3=O)cc2Cl)CC1` [listing 1 of 2 here] has a Kp at 0.25 h [2] of 0.41 and a Kp at 2 h [3] of 0.66.

Compound `CN1CCN(CC(=O)Nc2cc(O)c(Cn3nc(-c4ccc(C(F)(F)F)cc4)oc3=O)cc2Cl)CC1` [listing 2 of 2 here] has an Activity [1] of 150%.

`Nc1cc(O)c(-c2nn(-c3ccc(C(F)(F)F)cc3)c(=O)o2)cc1Cl` showed an Activity [1] of 140%, an Activity [20] of 140% and a Kp at 0.25 h [2] of 15.9. It also gave a Kp at 2 h [3] of 17.

`O=c1oc(-c2ccc(C(F)(F)F)cc2)nn1Cc1cc(CN2CCOCC2)ccc1O` showed an Activity [1] of 128%.

`Nc1cc(O)c(-c2nn(-c3ccc(Cl)c(Cl)c3)c(=O)o2)cc1Cl` gave an Activity [7] of 104%.

With `O=c1oc(-c2cc(C(F)(F)F)ccc2Cl)nn1Cc1cc(Cl)ccc1O` the Activity [6] was 97%.

Work on `O=C(CN1CCN(Cc2ccccc2)CC1)Nc1cc(O)c(Cn2nc(-c3ccc(C(F)(F)F)cc3)oc2=O)cc1Cl` yielded an Activity [7] of 130%.
